Measured values: PMC7703486 (Angewandte Chemie (International ed. in English), 2020)
Read-outs that look alike come from different tables or passages of the source. One block for each compound: values may come before it.

Legend:
CDK2/cyclin A = CDK2/cyclin A (Homo sapiens, UniProt P24941); assay: Biochemical assay CDK2/cyclin A
CDK1/cyclin B = CDK1/cyclin B (Homo sapiens, UniProt P06493); assay: Biochemical assay CDK1/cyclin B
CDK9/cyclin T1 = CDK9/cyclin T1 (Homo sapiens, UniProt P50750); assay: Biochemical assay CDK9/cyclin T1
Sequence of CDK9/cyclin T1 (P50750 whole entry): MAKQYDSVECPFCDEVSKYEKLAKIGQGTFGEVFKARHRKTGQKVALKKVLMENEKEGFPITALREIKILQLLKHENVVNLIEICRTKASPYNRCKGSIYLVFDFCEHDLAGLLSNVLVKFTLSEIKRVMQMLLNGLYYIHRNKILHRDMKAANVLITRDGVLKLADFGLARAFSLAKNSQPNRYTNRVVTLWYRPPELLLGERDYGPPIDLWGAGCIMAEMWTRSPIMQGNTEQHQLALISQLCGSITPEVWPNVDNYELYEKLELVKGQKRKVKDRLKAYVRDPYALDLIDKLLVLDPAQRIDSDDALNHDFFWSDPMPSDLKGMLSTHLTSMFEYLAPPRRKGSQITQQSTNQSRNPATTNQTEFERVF
Sequence of CDK9/cyclin T1 (O60563 whole entry partner): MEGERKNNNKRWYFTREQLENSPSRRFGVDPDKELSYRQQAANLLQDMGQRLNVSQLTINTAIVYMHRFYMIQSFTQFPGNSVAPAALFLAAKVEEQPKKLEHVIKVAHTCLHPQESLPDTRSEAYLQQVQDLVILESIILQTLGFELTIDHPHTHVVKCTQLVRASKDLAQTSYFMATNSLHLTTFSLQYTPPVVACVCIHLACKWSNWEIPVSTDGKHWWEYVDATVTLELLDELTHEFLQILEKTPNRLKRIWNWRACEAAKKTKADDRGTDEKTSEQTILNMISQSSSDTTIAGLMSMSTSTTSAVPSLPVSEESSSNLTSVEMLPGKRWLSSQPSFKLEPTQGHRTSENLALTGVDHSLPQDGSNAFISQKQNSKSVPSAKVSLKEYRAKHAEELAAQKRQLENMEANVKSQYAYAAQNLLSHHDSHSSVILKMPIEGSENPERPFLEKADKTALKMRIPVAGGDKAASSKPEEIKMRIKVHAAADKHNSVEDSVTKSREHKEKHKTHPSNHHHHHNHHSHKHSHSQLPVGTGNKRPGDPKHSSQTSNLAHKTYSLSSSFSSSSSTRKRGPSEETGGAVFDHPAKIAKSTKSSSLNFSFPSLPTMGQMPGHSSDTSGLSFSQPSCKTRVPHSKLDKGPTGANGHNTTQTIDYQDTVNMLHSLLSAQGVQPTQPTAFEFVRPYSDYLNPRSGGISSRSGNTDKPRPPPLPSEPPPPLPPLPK

CDK6/cyclin D1 = CDK6/cyclin D1 (Homo sapiens, UniProt Q00534); assay: Biochemical assay CDK6/cyclin D1
Sequence of CDK6/cyclin D1 (Q00534 whole entry): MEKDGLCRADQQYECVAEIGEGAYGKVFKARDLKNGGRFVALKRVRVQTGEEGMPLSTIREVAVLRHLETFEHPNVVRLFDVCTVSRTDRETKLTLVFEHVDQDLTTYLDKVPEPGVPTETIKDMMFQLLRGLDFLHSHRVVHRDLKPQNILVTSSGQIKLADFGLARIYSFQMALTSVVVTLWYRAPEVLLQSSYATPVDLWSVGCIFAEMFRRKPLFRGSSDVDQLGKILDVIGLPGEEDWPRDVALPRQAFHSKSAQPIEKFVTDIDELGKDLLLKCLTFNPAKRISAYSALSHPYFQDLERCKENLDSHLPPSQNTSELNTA
Sequence of CDK6/cyclin D1 (P24385 whole entry partner): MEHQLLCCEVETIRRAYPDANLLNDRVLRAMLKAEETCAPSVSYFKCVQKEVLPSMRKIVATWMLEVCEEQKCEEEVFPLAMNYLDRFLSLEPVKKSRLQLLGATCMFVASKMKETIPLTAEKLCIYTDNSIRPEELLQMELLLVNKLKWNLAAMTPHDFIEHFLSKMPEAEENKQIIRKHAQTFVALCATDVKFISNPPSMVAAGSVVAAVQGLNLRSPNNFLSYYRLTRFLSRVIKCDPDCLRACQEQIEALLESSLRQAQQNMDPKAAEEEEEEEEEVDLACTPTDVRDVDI

CDK4/cyclin D1 = CDK4/cyclin D1 (Homo sapiens, UniProt P11802); assay: Biochemical assay CDK4/cyclin D1
Sequence of CDK4/cyclin D1 (P11802 whole entry): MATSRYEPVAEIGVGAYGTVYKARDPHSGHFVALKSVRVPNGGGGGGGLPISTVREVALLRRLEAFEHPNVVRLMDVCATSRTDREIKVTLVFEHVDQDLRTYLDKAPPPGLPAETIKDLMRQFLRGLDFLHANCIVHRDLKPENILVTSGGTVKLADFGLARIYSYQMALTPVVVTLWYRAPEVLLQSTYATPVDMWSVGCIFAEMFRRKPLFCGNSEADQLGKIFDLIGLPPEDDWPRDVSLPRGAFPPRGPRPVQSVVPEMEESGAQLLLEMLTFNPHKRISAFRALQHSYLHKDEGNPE
Sequence of CDK4/cyclin D1 (P24385 whole entry partner): as the sequence (P24385 whole entry partner) above

CDK7/cyclin H = CDK7/cyclin H (Homo sapiens, UniProt P50613); assay: Biochemical assay CDK7/cyclin H
Sequence of CDK7/cyclin H (P50613 whole entry): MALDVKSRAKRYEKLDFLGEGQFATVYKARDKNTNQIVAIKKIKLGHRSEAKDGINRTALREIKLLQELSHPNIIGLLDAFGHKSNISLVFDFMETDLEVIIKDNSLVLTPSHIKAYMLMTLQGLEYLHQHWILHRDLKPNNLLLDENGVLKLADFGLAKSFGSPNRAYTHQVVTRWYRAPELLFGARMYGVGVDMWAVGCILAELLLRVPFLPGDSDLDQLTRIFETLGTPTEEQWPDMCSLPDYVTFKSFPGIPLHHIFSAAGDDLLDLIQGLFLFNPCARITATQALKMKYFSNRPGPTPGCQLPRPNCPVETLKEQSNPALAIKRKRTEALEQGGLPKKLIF
Sequence of CDK7/cyclin H (P51946 whole entry partner): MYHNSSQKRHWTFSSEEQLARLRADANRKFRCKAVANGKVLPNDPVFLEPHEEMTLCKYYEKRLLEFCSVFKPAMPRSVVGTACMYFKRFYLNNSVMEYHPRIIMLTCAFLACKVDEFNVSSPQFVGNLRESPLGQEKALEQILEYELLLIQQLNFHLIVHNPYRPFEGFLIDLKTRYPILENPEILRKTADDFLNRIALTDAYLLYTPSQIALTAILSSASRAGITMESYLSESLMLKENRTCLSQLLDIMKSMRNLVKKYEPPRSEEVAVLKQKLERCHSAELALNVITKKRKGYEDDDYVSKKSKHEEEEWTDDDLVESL

CDK5/p25 = CDK5/p25 (Homo sapiens, UniProt Q00535); assay: Biochemical assay CDK5/p25
Sequence of CDK5/p25 (Q00535 whole entry): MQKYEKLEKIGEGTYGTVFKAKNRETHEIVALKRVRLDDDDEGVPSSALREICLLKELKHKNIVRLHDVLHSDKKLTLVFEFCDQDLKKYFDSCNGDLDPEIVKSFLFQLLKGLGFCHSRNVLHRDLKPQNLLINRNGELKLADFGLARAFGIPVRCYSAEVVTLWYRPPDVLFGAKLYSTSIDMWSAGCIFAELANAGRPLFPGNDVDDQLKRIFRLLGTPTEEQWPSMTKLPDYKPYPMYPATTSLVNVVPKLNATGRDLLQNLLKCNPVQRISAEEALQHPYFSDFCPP
Sequence of CDK5/p25 (Q15078 99-307 partner limits assumed): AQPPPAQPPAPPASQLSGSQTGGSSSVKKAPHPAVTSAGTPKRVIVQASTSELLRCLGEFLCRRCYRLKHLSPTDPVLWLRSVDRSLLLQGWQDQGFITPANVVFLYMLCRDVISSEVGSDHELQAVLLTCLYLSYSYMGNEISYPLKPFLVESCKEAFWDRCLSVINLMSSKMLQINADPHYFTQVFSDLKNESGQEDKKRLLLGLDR

Aurora A [1] = molecular target: T1, Aurora A (Homo sapiens, UniProt O14965); assay: Biochemical activity assay Aurora A
T1 sequence (O14965 1-403): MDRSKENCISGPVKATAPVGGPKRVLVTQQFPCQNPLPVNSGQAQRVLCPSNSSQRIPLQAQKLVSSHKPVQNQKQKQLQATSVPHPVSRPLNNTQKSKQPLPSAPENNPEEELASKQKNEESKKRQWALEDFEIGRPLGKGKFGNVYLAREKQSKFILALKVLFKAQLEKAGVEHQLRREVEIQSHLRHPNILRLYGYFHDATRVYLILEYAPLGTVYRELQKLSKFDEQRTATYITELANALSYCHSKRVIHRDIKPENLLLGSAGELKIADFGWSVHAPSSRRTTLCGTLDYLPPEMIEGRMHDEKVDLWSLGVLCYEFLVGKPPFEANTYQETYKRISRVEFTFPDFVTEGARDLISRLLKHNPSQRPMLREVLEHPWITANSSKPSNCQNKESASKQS

CDK2 [2] = molecular target: T2, CDK2 (Homo sapiens, UniProt P24941); assay: KINOMEscan, CDK2; format: binding; conditions: 1 μM; only CDK with potent inhibition; CDK1 not in panel
Aurora A [3] = molecular target: T1, Aurora A; assay: Degradation in OVCAR8 cells, Aurora A; format: cell-based; conditions: OVCAR8, same conditions (Figure S3)
STK33 = STK33 (Homo sapiens, UniProt Q9BYT3); assay: Pulse-chase SILAC MS proteomics in OVCAR8 cells, STK33; format: cell-based; conditions: OVCAR8, 250 nM, 6 hours
CDK2 [4] = molecular target: T2, CDK2; assay: Immunoblot degradation in CRBN-null Jurkat cells, CDK2; format: cell-based; conditions: 6 hours
Method in brief: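 Used to test whether degradation requires cereblon: CRBN-null Jurkat cells treated 6 h with test compound, then CDK2 levels read by immunoblot.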

CDK4 = CDK4 (Homo sapiens, UniProt P11802); assay: Immunoblot degradation in Jurkat cells, CDK4; format: cell-based; conditions: 250 nM, 6 hours, immunoblot
Sequence of CDK4 (P11802 whole entry): as the sequence (P11802 whole entry) above

CDK1 [5] = molecular target: T3, CDK1 (Homo sapiens, UniProt P06493); assay: Immunoblot degradation in Jurkat cells, CDK1; format: cell-based; conditions: 250 nM, 6 hours
T3 sequence (P06493 whole entry): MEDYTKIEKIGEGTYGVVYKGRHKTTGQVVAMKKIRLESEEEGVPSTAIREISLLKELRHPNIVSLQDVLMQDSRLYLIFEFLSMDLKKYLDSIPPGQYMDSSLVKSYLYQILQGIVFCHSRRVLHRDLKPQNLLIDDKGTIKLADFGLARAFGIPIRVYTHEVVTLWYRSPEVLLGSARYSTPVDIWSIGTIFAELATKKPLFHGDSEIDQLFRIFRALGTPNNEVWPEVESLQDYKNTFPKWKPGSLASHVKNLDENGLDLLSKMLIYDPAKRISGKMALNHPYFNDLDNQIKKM

CRBN = CRBN (Homo sapiens, UniProt Q96SW2); assay: Cellular CRBN engagement assay; format: cell-based
CDK2 [6] = molecular target: T2, CDK2; assay: Immunoblot degradation in Jurkat cells, CDK2; format: cell-based; conditions: 250 nM, 6 hours
Method in brief: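 Jurkat cells exposed 6 h to test compound, at 1 μM in the initial degrader screen and otherwise at the indicated concentrations, then CDK2 read by immunoblot. Cereblon dependence was checked with an analogue carrying a methylated glutarimide that cannot engage cereblon, under the same 6 h conditions.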

OVCAR8 cells = assay: Growth rate inhibition in OVCAR8 cells; format: cell-based
CDK5 [7] = molecular target: T4, CDK5 (Homo sapiens, UniProt Q00535); assay: Pulse-chase SILAC MS proteomics in OVCAR8 cells, CDK5; format: cell-based; conditions: OVCAR8, 250 nM, 6 hours
T4 sequence (Q00535 whole entry): as the sequence (Q00535 whole entry) above

CDK2 [8] = molecular target: T2, CDK2; assay: Pulse-chase SILAC MS proteomics in OVCAR8 cells, CDK2; format: cell-based; conditions: OVCAR8, 250 nM, 6 hours
CDK5 [9] = molecular target: T4, CDK5; assay: Immunoblot degradation in Jurkat cells, CDK5; format: cell-based; conditions: 6 hours, immunoblot (Figure 3A)
CDK5 [10] = molecular target: T4, CDK5; assay: Immunoblot degradation in OVCAR8 cells, CDK5; format: cell-based; conditions: 6 hours
more than 400 kinases = assay: KINOMEscan panel profiling; format: binding; conditions: 1 μM
JNK2 (MAPK9) = JNK2 (MAPK9) (Homo sapiens, UniProt P45984); assay: Pulse-chase SILAC MS proteomics in OVCAR8 cells, JNK2; format: cell-based; conditions: OVCAR8, 250 nM, 6 hours
CDK9 = CDK9 (Homo sapiens, UniProt P50750); assay: Immunoblot degradation in Jurkat cells, CDK9; format: cell-based; conditions: 250 nM, 6 hours, immunoblot
Sequence of CDK9 (P50750 whole entry): as the sequence (P50750 whole entry) above

CDK7 = CDK7 (Homo sapiens, UniProt P50613); assay: Immunoblot degradation in Jurkat cells, CDK7; format: cell-based; conditions: 250 nM, 6 hours, immunoblot
Sequence of CDK7 (P50613 whole entry): as the sequence (P50613 whole entry) above

RSK1 (RPS6KA1) = RSK1 (RPS6KA1) (Homo sapiens, UniProt Q15418); assay: Pulse-chase SILAC MS proteomics in OVCAR8 cells, RSK1; format: cell-based; conditions: OVCAR8, 250 nM, 6 hours
Aurora A [11] = molecular target: T1, Aurora A; assay: Pulse-chase SILAC MS proteomics in OVCAR8 cells, Aurora A; format: cell-based; conditions: OVCAR8, 250 nM, 6 hours
CDK2 [12] = molecular target: T2, CDK2; assay: Immunoblot degradation in OVCAR8 cells, CDK2; format: cell-based; conditions: 6 hours
CDK6 = CDK6 (Homo sapiens, UniProt Q00534); assay: Immunoblot degradation in Jurkat cells, CDK6; format: cell-based; conditions: 250 nM, 6 hours, immunoblot
Sequence of CDK6 (Q00534 whole entry): as the sequence (Q00534 whole entry) above

CDK1 [13] = molecular target: T3, CDK1; assay: Immunoblot degradation in OVCAR8 cells, CDK1; format: cell-based; conditions: 6 hours
[14] = read-out: CDK2 IC50, Table 2, w/cyclin A, duplicate
[15] = read-out: CDK6 IC50, Table 2, w/cyclin D1, duplicate
[16] = read-out: CDK5 IC50, Table 2, w/p25, duplicate
[17] = read-out: CDK4 IC50, Table 2, w/cyclin D1, duplicate
[18] = read-out: CDK1 IC50, Table 2, w/cyclin B, duplicate

Sequence of CDK1/cyclin B (P06493 whole entry): as the sequence (P06493 whole entry) above
Sequence of CDK1/cyclin B (P14635 whole entry partner): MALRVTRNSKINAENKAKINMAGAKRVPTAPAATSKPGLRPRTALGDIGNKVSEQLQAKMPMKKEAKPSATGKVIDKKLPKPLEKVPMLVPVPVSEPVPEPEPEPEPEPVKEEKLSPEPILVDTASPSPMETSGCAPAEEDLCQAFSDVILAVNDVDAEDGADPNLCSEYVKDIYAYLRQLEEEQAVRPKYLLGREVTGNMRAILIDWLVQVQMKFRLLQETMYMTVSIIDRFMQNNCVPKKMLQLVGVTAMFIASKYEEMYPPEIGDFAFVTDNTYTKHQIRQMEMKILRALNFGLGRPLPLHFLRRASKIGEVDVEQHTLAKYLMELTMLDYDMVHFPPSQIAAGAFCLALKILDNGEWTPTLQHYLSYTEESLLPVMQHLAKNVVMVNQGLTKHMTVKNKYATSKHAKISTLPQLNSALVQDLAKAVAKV

- IC50 (CDK9/cyclin T1; read-out: CDK9/cyclin T1 IC50, Table 3, duplicate): 25.7 nM
- IC50 (CDK2/cyclin A; read-out: CDK2/cyclin A IC50, Table 3, duplicate): 10.9 nM
- IC50 (CDK6/cyclin D1; read-out: CDK6/cyclin D1 IC50, Table 3, duplicate): 465 nM
- IC50 (CDK5/p25; read-out: CDK5/p25 IC50, Table 3, duplicate): 7 nM
- IC50 (CDK4/cyclin D1; read-out: CDK4/cyclin D1 IC50, Table 3, duplicate): 901 nM
- IC50 (CDK7/cyclin H; read-out: CDK7/cyclin H IC50, Table 3, duplicate): 286 nM
- IC50 (CDK1/cyclin B; read-out: CDK1/cyclin B IC50, Table 3, duplicate): 8.7 nM
SMILES: NC(=O)c1c(F)cccc1Nc1nc(Nc2ccc(S(=O)(=O)NCCOCCOCCOCCOCCNc3cccc4c3C(=O)N(C3CCC(=O)NC3=O)C4=O)cc2)ncc1Br (stereo not drawn) [TMX-2138]

- IC50 (CDK9/cyclin T1): 2640 nM
- IC50 (Aurora A [1]): 205 nM
- IC50 (CDK2/cyclin A): 6.5 nM
- CDK2 inhibition in KINOMEscan (CDK2 [2]): potent inhibition
- IC50 (CDK6/cyclin D1): 2220 nM
- concentration needed to achieve observable Aurora A degradation (Aurora A [3]): 5 µM
- degree of degradation of STK33 (proteomics) (STK33): relatively weak
- CDK2 degradation (CDK2 [4]): no CDK2 degradation was detected
- CDK4 degradation (CDK4): not affected
- CDK1 degradation (CDK1 [5]): not affected
- IC50 (CRBN): 46.9 nM
- IC50 (CDK5/p25): 6.8 nM
- IC50 (CDK4/cyclin D1): 7390 nM
- CDK2 degradation (CDK2 [6]): induced CDK2 degradation
- CDK5 degradation (proteomics) (CDK5 [7]): effectively degraded
- CDK2 degradation (proteomics) (CDK2 [8]): effectively degraded
- CDK5 degradation (CDK5 [9]): retained the ability to degrade CDK5
- CDK5 degradation (CDK5 [10]): degraded in a dose dependent manner
- IC50 (CDK7/cyclin H): 2620 nM
- degree of degradation of JNK2 (MAPK9) (proteomics) (JNK2 (MAPK9)): relatively weak
- CDK9 degradation (CDK9): not affected
- IC50 (CDK1/cyclin B): 20.3 nM
- CDK7 degradation (CDK7): not affected
- degree of degradation of RSK1 (RPS6KA1) (proteomics) (RSK1 (RPS6KA1)): relatively weak
- Aurora A degradation (proteomics) (Aurora A [11]): effectively degraded
- CDK2 degradation (CDK2 [12]): degraded in a dose dependent manner
- CDK6 degradation (CDK6): not affected
- CDK1 degradation (CDK1 [13]): remained intact
SMILES: Cc1cc(S(=O)(=O)NCCOCCOCCOCCOCCNc2cccc3c2C(=O)N(C2CCC(=O)NC2=O)C3=O)ccc1Nc1ncc(Br)c(Nc2cccc(F)c2C(N)=O)n1 (stereo not drawn) [TMX-2172]
- growth rate inhibitory effect (OVCAR8 cells): strong growth rate inhibitory effects
- growth rate inhibitory potency relative to non-degrading control ZXH-7035 (OVCAR8 cells; 72 hours): approximately 8.5 fold
- number of kinases with >99% inhibition compared to DMSO (more than 400 kinases): 14

Second part, the compound before the results:

SMILES: NC(=O)c1c(F)cccc1Nc1nc(NC2CCN(S(=O)(=O)CCNC(=O)CCCCCOc3cccc4c3C(=O)N(C3CCC(=O)NC3=O)C4=O)CC2)ncc1Br (stereo not drawn) [TMX-1169]
- IC50 (CDK2/cyclin A; read-out: CDK2/cyclin A IC50, Table 1, degraders, tested in duplicate): 20.5 nM
- IC50 (CDK1/cyclin B; read-out: CDK1/cyclin B IC50, Table 1, degraders, tested in duplicate): 31 nM

SMILES: CS(=O)(=O)N1CCC(Nc2ncc(Br)c(Nc3cccc(F)c3C(N)=O)n2)CC1 [TMX-2039]
- enzymatic IC50 CDK9 (CDK9/cyclin T1; Figure 1): low nanomolar
- enzymatic IC50 CDK2 (CDK2/cyclin A; Figure 1): low nanomolar
- enzymatic IC50 CDK6 (CDK6/cyclin D1; Figure 1): low nanomolar
- enzymatic IC50 CDK4 (CDK4/cyclin D1; Figure 1): low nanomolar
- enzymatic IC50 CDK7 (CDK7/cyclin H; Figure 1): low nanomolar
- enzymatic IC50 CDK1 (CDK1/cyclin B; Figure 1): low nanomolar

SMILES: Cc1cc(S(N)(=O)=O)ccc1Nc1ncc(Br)c(Nc2cccc(F)c2C(N)=O)n1 [TMX-3010]
- discrimination for inhibiting CDK1, CDK2, and CDK5 over CDK4 and CDK6 (CDK2/cyclin A; benchmarked to CDK2 IC50 value): hundred-fold
- IC50 (CDK2/cyclin A; [14]): 0.7 nM
- IC50 (CDK6/cyclin D1; [15]): 84.1 nM
- IC50 (CDK5/p25; [16]): 0.9 nM
- IC50 (CDK4/cyclin D1; [17]): 135 nM
- IC50 (CDK1/cyclin B; [18]): 1.2 nM

SMILES: NC(=O)c1c(F)cccc1Nc1nc(Nc2ccc(S(N)(=O)=O)cc2)ncc1Br [TMX-3013]
- IC50 (CDK2/cyclin A; [14]): < 0.5 nM
- IC50 (CDK6/cyclin D1; [15]): 15.6 nM
- IC50 (CDK5/p25; [16]): 0.5 nM
- IC50 (CDK4/cyclin D1; [17]): 24.5 nM
- IC50 (CDK1/cyclin B; [18]): 0.9 nM
